Results taken from ChEMBL document CHEMBL1136016, “Synthesis, biological activity, and molecular modeling investigation of new pyrazolo[4,3-e]-1,2,4-triazolo[1,5-c]pyrimidine derivatives as human A(3) adenosine receptor antagonists” (J Med Chem, 2002).
Values belong to the molecule of their own block, whether it stands above or below them.

Key:
Adenosine receptor A2b [1] = biological target: T1, Adenosine receptor A2b (Homo sapiens, UniProt P29275); experiment: Displacement of [3H]DPCPX from human Adenosine A2B receptor expressed in HEK293 cells; […]; assay type: cell-based
T1 sequence (P29275 whole entry): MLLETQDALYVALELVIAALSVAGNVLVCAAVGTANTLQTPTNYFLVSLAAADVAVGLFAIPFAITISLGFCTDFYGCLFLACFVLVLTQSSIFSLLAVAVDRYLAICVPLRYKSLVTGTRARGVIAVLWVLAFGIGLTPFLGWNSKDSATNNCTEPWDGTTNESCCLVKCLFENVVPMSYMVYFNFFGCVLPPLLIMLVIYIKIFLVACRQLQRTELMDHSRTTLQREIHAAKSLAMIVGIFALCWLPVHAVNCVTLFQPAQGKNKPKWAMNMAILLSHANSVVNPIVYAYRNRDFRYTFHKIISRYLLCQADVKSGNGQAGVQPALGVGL
In short: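 Competition binding on membranes of HEK-293 cells carrying recombinant human A2B receptor. Incubation 60 min at 25 °C in 50 mM Tris HCl pH 7.4 with 10 mM MgCl2, 1 mM EDTA, 0.1 mM benzamidine and 2 IU/mL adenosine deaminase. Radioligand 40 nM [3H]DPCPX, at least six to eight test concentrations. NECA defined nonspecific binding. Bound ligand separated on glass-fibre filters and counted; n = 3-6.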

Adenosine receptor A1 [2] = biological target: T2, Adenosine receptor A1 (Homo sapiens, UniProt P30542); experiment: Displacement of [3H]DPCPX from human Adenosine A1 receptor expressed in CHO cells; range 345-465; assay type: cell-based
T2 sequence (P30542 whole entry): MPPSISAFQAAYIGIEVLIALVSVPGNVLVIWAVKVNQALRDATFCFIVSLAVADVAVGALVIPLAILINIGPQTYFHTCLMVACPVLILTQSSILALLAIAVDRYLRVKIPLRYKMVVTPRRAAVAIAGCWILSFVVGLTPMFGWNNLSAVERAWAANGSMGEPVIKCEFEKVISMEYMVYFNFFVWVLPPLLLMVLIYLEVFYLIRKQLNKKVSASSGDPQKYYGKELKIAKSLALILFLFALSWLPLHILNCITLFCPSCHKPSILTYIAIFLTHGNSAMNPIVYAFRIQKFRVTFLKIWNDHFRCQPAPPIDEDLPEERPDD

Adenosine receptor A3 [3] = biological target: T3, Adenosine receptor A3 (Homo sapiens, UniProt P0DMS8); experiment: Displacement of [3H]MRE3008-F20 binding at human Adenosine A3 receptor expressed in HEK cells; range 0.77-0.96; assay type: cell-based, HEK293
T3 sequence (P0DMS8 whole entry): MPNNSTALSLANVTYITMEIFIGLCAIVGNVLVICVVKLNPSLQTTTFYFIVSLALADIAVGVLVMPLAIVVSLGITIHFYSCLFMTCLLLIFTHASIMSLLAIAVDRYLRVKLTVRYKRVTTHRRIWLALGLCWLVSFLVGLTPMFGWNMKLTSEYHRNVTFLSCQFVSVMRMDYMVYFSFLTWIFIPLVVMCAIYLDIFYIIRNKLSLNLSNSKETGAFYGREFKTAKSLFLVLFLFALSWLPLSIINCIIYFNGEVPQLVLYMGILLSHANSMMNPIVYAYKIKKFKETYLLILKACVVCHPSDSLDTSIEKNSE

Adenosine receptor A2a [4] = biological target: T4, Adenosine receptor A2a (Homo sapiens, UniProt P29274); experiment: Displacement of [3H]SCH-58261 from human Adenosine A2A receptor expressed in HEK293 cells; range 114-170; assay type: cell-based
T4 sequence (P29274 whole entry): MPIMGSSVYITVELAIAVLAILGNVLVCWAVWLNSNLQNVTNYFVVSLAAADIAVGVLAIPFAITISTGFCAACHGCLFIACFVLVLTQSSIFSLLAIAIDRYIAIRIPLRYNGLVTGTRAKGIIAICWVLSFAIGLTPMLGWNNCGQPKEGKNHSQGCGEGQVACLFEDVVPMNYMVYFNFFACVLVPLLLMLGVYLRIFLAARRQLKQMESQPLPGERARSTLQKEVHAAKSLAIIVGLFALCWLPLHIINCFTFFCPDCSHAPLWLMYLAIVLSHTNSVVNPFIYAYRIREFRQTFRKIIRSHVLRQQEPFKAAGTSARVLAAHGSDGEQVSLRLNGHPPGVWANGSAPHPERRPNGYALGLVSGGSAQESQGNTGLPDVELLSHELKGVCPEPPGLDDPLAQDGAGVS

[5] = biological target: Adenosine receptors; A2b & A3 (Homo sapiens) (UniProt P29275+P0DMS8); experiment: Selectivity ratio (h2B/hA3); assay type: protein assay
[6] = biological target: Adenosine receptors; A1 & A3 (Homo sapiens) (UniProt P30542+P0DMS8); experiment: Selectivity ratio (hA1/hA3); assay type: protein assay
Adenosine receptor A2b [7] = biological target: T1, Adenosine receptor A2b; experiment: Displacement of [3H]DPCPX from human Adenosine A2B receptor expressed in HEK293 cells; range 149-204; assay type: cell-based
In short: (§1)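 HEK-293 membranes expressing the human receptor were incubated 60 min at 25 °C. Six to eight test concentrations were used. Nonspecific binding was set with NECA. n = 3-6.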

Adenosine receptor A1 [8] = biological target: T2, Adenosine receptor A1; experiment: Displacement of [3H]DPCPX from human Adenosine A1 receptor expressed in CHO cells; range 198-382; assay type: cell-based
In short: (§2)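 Human recombinant A1 receptor in CHO cell membranes, resuspended in 50 mM Tris HCl pH 7.4. Displacement run 120 min at 25 °C with 1 nM [3H]DPCPX, 50 µg protein per assay, and at least six to eight test concentrations. Nonspecific binding defined with CHA. Bound and free separated on glass-fiber filters; filter radioactivity counted. n = 3-6.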

Adenosine receptor A2a [9] = biological target: T4, Adenosine receptor A2a; experiment: Displacement of [3H]SCH-58261 from human Adenosine A2A receptor expressed in HEK293 cells; range 96-133; assay type: cell-based
Adenosine receptor A3 [10] = biological target: T3, Adenosine receptor A3; experiment: biochemical
Adenosine receptor A2b [11] = biological target: T1, Adenosine receptor A2b; experiment: Displacement of [3H]DPCPX from human Adenosine A2B receptor expressed in HEK293 cells; range 124-180; assay type: cell-based; in short: as §1
Adenosine receptor A1 [12] = biological target: T2, Adenosine receptor A1; experiment: Displacement of [3H]DPCPX from human Adenosine A1 receptor expressed in CHO cells; range 184-333; assay type: cell-based
Adenosine receptor A2a [13] = biological target: T4, Adenosine receptor A2a; experiment: Displacement of [3H]SCH-58261 from human Adenosine A2A receptor expressed in HEK293 cells; range 78-114; assay type: cell-based
Adenosine receptor A3 [14] = biological target: T3, Adenosine receptor A3; experiment: Displacement of [3H]MRE3008-F20 from human Adenosine A3 receptor expressed in HEK cells; range 0.53-0.68; assay type: cell-based, HEK293
Adenosine receptor A1 [15] = biological target: T2, Adenosine receptor A1; experiment: Displacement of [3H]DPCPX from human Adenosine A1 receptor expressed in CHO cells; range 265-400; assay type: cell-based; in short: as §2
Adenosine receptor A2b [16] = biological target: T1, Adenosine receptor A2b; experiment: Displacement of [3H]DPCPX from human Adenosine A2B receptor expressed in HEK293 cells; range 56-103; assay type: cell-based
In short: (§3)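 Membranes from HEK-293 cells with human recombinant A2B receptor. Incubation 60 min at 25 °C in 50 mM Tris HCl, 10 mM MgCl2, 1 mM EDTA, 0.1 mM benzamidine, pH 7.4, with 2 IU/mL adenosine deaminase and 40 nM [3H]DPCPX. At least six to eight test concentrations. Nonspecific binding defined with NECA. n = 3-6.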

Adenosine receptor A3 [17] = biological target: T3, Adenosine receptor A3; experiment: Displacement of [3H]MRE3008-F20 from human Adenosine A3 receptor expressed in HEK cells; range 0.24-0.48; assay type: cell-based, HEK293
Adenosine receptor A2a [18] = biological target: T4, Adenosine receptor A2a; experiment: Displacement of [3H]SCH-58261 from human Adenosine A2A receptor expressed in HEK293 cells; range 123-162; assay type: cell-based
Adenosine receptor A2b [19] = biological target: T1, Adenosine receptor A2b; experiment: Displacement of [3H]DPCPX from human Adenosine A2B receptor expressed in HEK293 cells; range 89-116; assay type: cell-based; in short: as §3
Adenosine receptor A1 [20] = biological target: T2, Adenosine receptor A1; experiment: Displacement of [3H]DPCPX from human Adenosine A1 receptor expressed in CHO cells; range 332-479; assay type: cell-based; in short: as §2
Adenosine receptor A3 [21] = biological target: T3, Adenosine receptor A3; experiment: Displacement of [3H]MRE3008-F20 binding at human Adenosine A3 receptor expressed in HEK cells; range 0.82-1.01; assay type: cell-based, HEK293
Adenosine receptor A3 [22] = biological target: T3, Adenosine receptor A3; experiment: Inhibition of IB-MECA agonist-mediated cAMP production in CHO cell membranes expressing human Adenosine A3 receptor; range 4.4-15.2; assay type: functional, cell-based
Adenosine receptor A2a [23] = biological target: T4, Adenosine receptor A2a; experiment: Displacement of [3H]SCH-58261 from human Adenosine A2A receptor expressed in HEK293 cells; range 174-230; assay type: cell-based
Adenosine receptor A1 [24] = biological target: T2, Adenosine receptor A1; experiment: Displacement of [3H]DPCPX from human Adenosine A1 receptor expressed in CHO cells; range 290-418; assay type: cell-based; in short: as §2
Adenosine receptor A3 [25] = biological target: T3, Adenosine receptor A3; experiment: Displacement of [3H]MRE3008-F20 from human Adenosine A3 receptor expressed in HEK cells; range 0.37-0.56; assay type: cell-based, HEK293
Adenosine receptor A2a [26] = biological target: T4, Adenosine receptor A2a; experiment: Displacement of [3H]SCH-58261 from human Adenosine A2A receptor expressed in HEK293 cells; range 40-62; assay type: cell-based

SMILES: CCn1cc2c(nc(NC(=O)Nc3cccc(OC)c3)n3nc(-c4ccco4)nc23)n1
- Ki (Adenosine receptor A2b [1]): 215 nM
- Ki (Adenosine receptor A1 [2]): 400 nM
- Ki (Adenosine receptor A3 [3]): 0.86 nM
- Ki (Adenosine receptor A2a [4]): 140 nM
- Ratio [5]: 250
- Ratio [6]: 465

SMILES: CCCCn1cc2c(nc(NC(=O)Nc3cccc(OC)c3)n3nc(-c4ccco4)nc23)n1
- Ki (Adenosine receptor A2b [11]): 150 nM
- Ki (Adenosine receptor A1 [12]): 248 nM
- Ki (Adenosine receptor A2a [13]): 95 nM
- Ratio [5]: 250
- Ratio [6]: 413
- Ki (Adenosine receptor A3 [14]): 0.6 nM

SMILES: CCCn1cc2c(nc(NC(=O)Nc3ccc(Cl)cc3)n3nc(-c4ccco4)nc23)n1
- Ki (Adenosine receptor A1 [15]): 325 nM
- Ki (Adenosine receptor A2b [16]): 76 nM
- Ki (Adenosine receptor A3 [17]): 0.34 nM
- Ki (Adenosine receptor A2a [18]): 140 nM
- Ratio [5]: 224
- Ratio [6]: 956

SMILES: Cn1cc2c(nc(NC(=O)Nc3ccccc3Cl)n3nc(-c4ccco4)nc23)n1
- Ki (Adenosine receptor A2b [19]): 101 nM
- Ki (Adenosine receptor A1 [20]): 400 nM
- Ki (Adenosine receptor A3 [21]): 0.91 nM
- IC50 (Adenosine receptor A3 [22]): 8.2 nM
- Ki (Adenosine receptor A2a [23]): 200 nM
- Ratio [5]: 111
- Ratio [6]: 440

The next lines start with the values.

- Ki (Adenosine receptor A2b [7]): 175 nM
- Ki (Adenosine receptor A1 [8]): 275 nM
- Ki (Adenosine receptor A2a [9]): 113 nM
- Ratio [5]: 438
- Ratio [6]: 688
- Ki (Adenosine receptor A3 [10]): 0.4 nM
SMILES: CCCn1cc2c(nc(NC(=O)Nc3cccc(OC)c3)n3nc(-c4ccco4)nc23)n1

- Ki (Adenosine receptor A2b [11]): 150 nM
- Ki (Adenosine receptor A1 [24]): 350 nM
- Ki (Adenosine receptor A3 [25]): 0.45 nM
- Ki (Adenosine receptor A2a [26]): 50 nM
- Ratio [5]: 333
- Ratio [6]: 778
SMILES: CCCn1cc2c(nc(NC(=O)Nc3ccc(Br)cc3)n3nc(-c4ccco4)nc23)n1
